Data set [1] addresses T1, Progesterone receptor (Homo sapiens, UniProt P06401).
T1 sequence (P06401 whole entry): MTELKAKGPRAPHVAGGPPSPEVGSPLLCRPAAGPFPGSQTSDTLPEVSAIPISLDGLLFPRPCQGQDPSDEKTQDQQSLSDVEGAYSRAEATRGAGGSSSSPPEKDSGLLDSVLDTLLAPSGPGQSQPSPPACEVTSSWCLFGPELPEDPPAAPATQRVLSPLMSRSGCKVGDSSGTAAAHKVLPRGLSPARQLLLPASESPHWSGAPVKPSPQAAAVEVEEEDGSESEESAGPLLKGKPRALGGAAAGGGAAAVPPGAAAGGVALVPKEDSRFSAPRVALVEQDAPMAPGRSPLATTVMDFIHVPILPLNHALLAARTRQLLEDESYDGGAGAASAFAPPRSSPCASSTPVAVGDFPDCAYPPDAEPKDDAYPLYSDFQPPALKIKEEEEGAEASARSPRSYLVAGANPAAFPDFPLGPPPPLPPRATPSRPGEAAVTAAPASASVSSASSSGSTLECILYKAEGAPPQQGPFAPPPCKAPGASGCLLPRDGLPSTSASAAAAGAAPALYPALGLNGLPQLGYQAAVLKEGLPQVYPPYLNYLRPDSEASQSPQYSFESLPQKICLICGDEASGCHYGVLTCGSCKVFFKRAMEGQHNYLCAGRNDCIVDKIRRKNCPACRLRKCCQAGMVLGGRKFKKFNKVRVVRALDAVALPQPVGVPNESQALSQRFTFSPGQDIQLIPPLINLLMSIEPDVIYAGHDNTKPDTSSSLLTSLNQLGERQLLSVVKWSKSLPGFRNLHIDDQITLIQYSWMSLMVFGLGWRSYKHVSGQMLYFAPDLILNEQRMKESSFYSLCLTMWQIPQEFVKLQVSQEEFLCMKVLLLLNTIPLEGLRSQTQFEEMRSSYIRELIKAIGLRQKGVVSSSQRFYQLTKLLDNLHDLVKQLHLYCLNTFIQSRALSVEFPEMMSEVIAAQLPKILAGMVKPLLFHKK
The data set is described as follows: Antagonist activity at human PR expressed in human T47D cells assessed as inhibition of progesterone induced alkaline phosphatase. In kind it is functional, cell-based.

Data set [2] concerns the target T1, Progesterone receptor. Put plainly: Agonist activity at human PR expressed in human T47D cells assessed as stimulation of alkaline phosphatase. The data set is classed as functional, cell-based. The gist of the method:
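Cell-based agonist-mode assay in T47D cells, without progesterone. Cells were suspended in DMEM/F12 with 5% charcoal-stripped FBS, then incubated with compound for 24 h at 37 °C in 5% CO2. Cells were lysed in 0.1 M Tris-HCl pH 9.8 with 0.2% Triton, and 4 mM p-nitrophenyl phosphate was added. OD405 was read every 5 min for 30 min. EC50 comes from dose-response analysis and is the mean of at least duplicates.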

The target in data set [3] is T1, Progesterone receptor. Put plainly: Displacement of [3H]R5020 from human PR in human T47D cells by whole cell assay. The data set is classed as cell-based.
Data set [4] has as its system Cynomolgus monkey. Put plainly: Induction of early menses in cynomolgus monkey at 5 mg/kg, po. To be noted: in vivo. The data set is classed as organism-based, Macaca fascicularis. Further details: dose 5 mg/kg, route oral.
The species named for data set [5] is Rattus norvegicus. The data set is described as follows: Antagonist activity in rat uterus assessed as progesterone-induced decidualization response in stromal cells. The data set is classed as functional. The gist of the method: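 Female rat decidualization model: compound given orally in 0.5% methyl cellulose/2% Tween 80 to antagonize the progesterone-induced decidual response of uterine stromal cells. ED50 reported.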

Data set [6] is described as follows: Stability in rat liver microsome assessed as half life. In kind it is ADME. To be noted: liver microsomes. The essentials: (§1)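 Female rat, cynomolgus monkey and human liver microsome stability; half-life (min) reported.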
Background: Liver microsomes are vesicles of endoplasmic reticulum, rich in cytochrome P450 enzymes.

A short description of data set [7]: Stability in cynomolgus monkey liver microsome assessed as half life. The data set is classed as ADME, Macaca fascicularis. The following applies: liver microsomes. The essentials: as §1
Data set [8] in a line: Stability in human liver microsome assessed as half life. In kind it is ADME. The following applies: liver microsomes. The gist of the method: as §1
Data set [9] is described as follows: Drug level in cynomolgus monkey at […], iv. The data set is classed as ADME, organism-based, Macaca fascicularis. Further details: dose 0.25 mg/kg, route intravenous. To be noted: in vivo.
A short description of data set [10]: Plasma clearance in cynomolgus monkey at […], iv. The data set is classed as ADME, organism-based, Macaca fascicularis. Further details: dose 0.25 mg/kg, route intravenous.
Data set [11] in a line: Volume of distribution at steady state in cynomolgus monkey at […], iv. The data set is classed as ADME, organism-based, Macaca fascicularis. Further details: dose 0.25 mg/kg, route intravenous. To be noted: in vivo, read-out: Vdss.
A short description of data set [12]: Drug level in Sprague-Dawley rat at 0.5 mg/kg, iv. In kind it is ADME, organism-based. Also on record: dose 0.5 mg/kg, route intravenous. To be noted: in vivo. The gist of the method:
(§2)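 Female Sprague–Dawley rats dosed as 1-in-4 cassette or discrete studies. iv in DMSO/PEG200 20:80; po in aqueous 2% Tween 80/0.5% methyl cellulose. Parameters reported: C0, Cmax, t1/2, plasma clearance, Vss, AUC0-inf and %F.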

Data set [13] in a line: Half life in Sprague-Dawley rat at 0.5 mg/kg, iv. The data set is classed as ADME, organism-based. Also on record: dose 0.5 mg/kg, route intravenous. The following applies: in vivo. The essentials: as §2
Data set [14] in a line: Plasma clearance in Sprague-Dawley rat at 0.5 mg/kg, iv. In kind it is ADME, organism-based. Further details: dose 0.5 mg/kg, route intravenous. The essentials:
as §2

Data set [15] is described as follows: Volume of distribution at steady state in Sprague-Dawley rat at 0.5 mg/kg, iv. The data set is classed as ADME, organism-based. To be noted: in vivo, read-out: Vdss. Further details: dose 0.5 mg/kg, route intravenous. The gist of the method: as §2
The nature of data set [16]: AUC (0 to infinity) in Sprague-Dawley rat at 0.5 mg/kg, iv. The data set is classed as ADME, organism-based. Also on record: time infinity, dose 0.5 mg/kg, route intravenous. The following applies: plasma.

Here are results for 18 compounds from ChEMBL document CHEMBL1144664, “Design, synthesis, and SAR of new pyrrole-oxindole progesterone receptor modulators leading to 5-(7-fluoro-3,3-dimethyl-2-oxo-2,3-dihydro-1H-indol-5-yl)-1-methyl-1H-pyrrole-2-carbonitrile (WAY-255348)” (J Med Chem, 2008).

Each structure is given as a SMILES string.

The term IC50 denotes the midpoint of a concentration-inhibition curve. What is called EC50 is the concentration that produces a half-maximal response. By ED50 is commonly meant the dose that gives a 50% effect, or the effect in half of the subjects. The term half-life denotes how long it takes for the measured level to halve. By clearance is commonly meant the volume of plasma or blood freed of the substance per unit of time. As usually defined, the AUC(0-inf) is the area under the concentration-time curve extrapolated to infinity.

`CC(=O)OCN1C(=O)C(C)(C)c2cc(-c3ccc(C#N)n3C)cc(F)c21`: the IC50 in [1] is 48 nM.
As for `Cn1c(C#N)ccc1-c1ccc2c(c1)C1(CCCCC1)C(=O)N2`, the EC50 in data set [2] worked out at 2.3 nM. Also, in [3], the IC50 was determined as 3.3 nM.
For `Cn1c(C#N)ccc1-c1ccc2c(c1)C1(CCCC1)C(=O)N2` the same measures were 300 nM and 8.1 nM.
For `CN1C(=O)C(C)(C)c2cc(-c3ccc(C#N)n3C)cc(F)c21`, the IC50 in data set [1] is 15 nM.
In turn, `C=C1CCO[C@]12CC[C@H]1[C@@H]3CCC4=CC(=O)CCC4=C3[C@@H](c3ccc(C(C)=O)cc3)C[C@@]12C` had an Activity in data set [4] of 50%.
In data set [4], `CC#C[C@]1(O)CC[C@H]2[C@@H]3CCC4=CC(=O)CCC4=C3[C@@H](c3ccc(N(C)C)cc3)C[C@@]21C` [MIFEPRISTONE] gave an Activity of 60%. In addition, in data set [5], the ED50 came out at 0.7 mg/kg.
Regarding `N#Cc1ccc(-c2ccc3c(c2)CC(=O)N3)[nH]1`, the IC50 in data set [1] turned out to be 300 nM.
Consider `Cn1c(C#N)ccc1-c1cc2c(cc1F)NC(=O)C2(C)C`, for which the IC50 in data set [1] was 20.3 nM. Further, the half-life in [6] was 30 min.
`Cn1c(C#N)ccc1-c1ccc2c(c1)C(C)(C)OC(=O)N2`: in data set [3], the IC50 came out at 4.9 nM.
Turning to `Cn1c(C#N)ccc1-c1ccc2c(c1)C(C)(C)OC(=S)N2` [TANAPROGET], in [2], the EC50 came to 0.15 nM. In data set [3], this compound had an IC50 of 0.5 nM.
The compound `CCC1(CC)C(=O)Nc2ccc(-c3ccc(C#N)n3C)cc21` returned an IC50 in data set [3] of 36 nM. Also, the half-life was 10 min in data set [6], 15 min in data set [7] and above 30 min in data set [8].
Take `Cn1c(C#N)ccc1-c1cc(F)c2c(c1)C1(CCCC1)C(=O)N2`: in data set [2], the EC50 is 3000 nM. Besides, the IC50 in data set [3] came out at 14.7 nM.
With `CCN1C(=O)C(C)(C)c2cc(-c3ccc(C#N)n3C)cc(F)c21`, the IC50 in data set [1] is 29 nM.
For the compound `Cn1c(C#N)ccc1-c1ccc2c(c1)C(C)(C)C(=O)N2`, the IC50 in data set [3] turned out to be 22 nM. In addition, the half-life in [6] was 6 min; in data set [7], 13 min; in [8], above 30 min; in [13], 180 min. In data set [4], this compound yielded an Activity of 0%. The C0 in [9] was 241 ng/mL; in [12], 288 ng/mL. Besides, the values for the clearance in data set [10] and in data set [14] were 12 mL/min/kg and 9 mL/min/kg, respectively. Moreover, the Vd is 1.6 L/kg in data set [11] and 2.2 L/kg in data set [15]. In [16], this compound showed an AUC(0-inf) of 937 ng·h/mL.
For the compound `Cn1c(C#N)ccc1-c1cc(F)c2c(c1)C1(CCCCC1)C(=O)N2`, in [2], the EC50 was 1.3 nM. The compound also returned an IC50 in [3] of 3.6 nM.
`CCCN1C(=O)C(C)(C)c2cc(-c3ccc(C#N)n3C)cc(F)c21`: the IC50 in data set [1] turned out to be 27 nM.
`Cn1c(C#N)ccc1-c1ccc2c(c1)CC(=O)N2`: the values for the IC50 in data set [1] and in data set [3] were 20 nM and 80 nM, respectively. In addition, the half-life in [6], in data set [7] and in data set [8] was above 30 min in each case.
For `Cn1c(C#N)ccc1-c1ccc2c(c1F)C(C)(C)C(=O)N2`, the IC50 in data set [1] turned out to be 5.9 nM; in data set [3], 5.5 nM. Besides, in data set [6], the half-life turned out to be 2 min.
